Measurements from ChEMBL document CHEMBL3745677, “Discovery of 6-(4-{[5-Cyclopropyl-3-(2,6-dichlorophenyl)isoxazol-4-yl]methoxy}piperidin-1-yl)-1-methyl-1H-indole-3-carboxylic Acid: A Novel FXR Agonist for the Treatment of Dyslipidemia” (J Med Chem, 2015).

Tests used:
[1] = AUC (0 to 24 hrs) in Sprague-Dawley rat at 3 mg/kg, po by LC-MS/MS analysis; type: ADME, organism-based; set-up: time < 24 hr, dose 3 mg/kg, route oral; settings: in vivo
Method in brief: (§1)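 Sprague Dawley rats, Beagle dogs and Cynomolgus monkeys were dosed IV at 1 mg/kg (rat, dog) or 0.91 mpk (monkey) in 5% Solutol/5% EtOH in saline. Oral/nasogastric dosing was 3 mpk in 1.0% CMC/0.25% PS80/0.05% antifoam in purified water. Samples were processed to plasma and analysed by LC-MS/MS; values are mean ± SD, N=2-3.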

Rattus norvegicus [2] = test: Antidyslipidemic activity in ZDF rat assessed as VLDL level at 30 mg/kg for 9 days by FPLC analysis (reference value: 35 mg/dL); type: functional, Zucker
[3] = Cmax in beagle dog at 3 mg/kg, po by LC-MS/MS analysis; type: ADME, organism-based, Canis lupus familiaris; set-up: dose 3 mg/kg, route oral; settings: in vivo; method in brief: as §1
[4] = AUC (0 to 24 hrs) in cynomolgus monkey at 3 mg/kg, po by LC-MS/MS analysis; type: ADME, organism-based, Macaca fascicularis; set-up: time < 24 hr, dose 3 mg/kg, route oral; settings: in vivo; method in brief: as §1
[5] = AUC (0 to 24 hrs) in beagle dog at 3 mg/kg, po by LC-MS/MS analysis; type: ADME, organism-based, Canis lupus familiaris; set-up: dose 3 mg/kg, time < 24 hr, route oral; settings: in vivo; method in brief: as §1
[6] = Terminal half life in cynomolgus monkey at 0.91 mg/kg, iv by LC-MS/MS analysis; type: ADME, organism-based, Macaca fascicularis; settings: in vivo, read-out: beta t1/2 (converted)
Method in brief: (§2)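 Intravenous dose given in 5% Solutol / 5% EtOH in saline (1 mg/kg rat and dog, 0.91 mpk monkey). Plasma samples collected and analyzed by LC-MS/MS; parameters reported as mean ± SD, N=2-3.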

Rattus norvegicus [7] = test: Antidyslipidemic activity in ZDF rat assessed as HDL level at 10 mg/kg cotreated with 0.3 mg/kg rosiglitazone for 9 days by FPLC analysis (reference value: 48.3 mg/dL); type: functional, Zucker
[8] = molecular target: T1, Mineralocorticoid receptor (Homo sapiens, UniProt P08235); test: Agonist activity at mineralocorticoid receptor (unknown origin) expressed in HEK293 cells assessed as transcriptional activation; type: cell-based
T1 sequence (P08235 whole entry): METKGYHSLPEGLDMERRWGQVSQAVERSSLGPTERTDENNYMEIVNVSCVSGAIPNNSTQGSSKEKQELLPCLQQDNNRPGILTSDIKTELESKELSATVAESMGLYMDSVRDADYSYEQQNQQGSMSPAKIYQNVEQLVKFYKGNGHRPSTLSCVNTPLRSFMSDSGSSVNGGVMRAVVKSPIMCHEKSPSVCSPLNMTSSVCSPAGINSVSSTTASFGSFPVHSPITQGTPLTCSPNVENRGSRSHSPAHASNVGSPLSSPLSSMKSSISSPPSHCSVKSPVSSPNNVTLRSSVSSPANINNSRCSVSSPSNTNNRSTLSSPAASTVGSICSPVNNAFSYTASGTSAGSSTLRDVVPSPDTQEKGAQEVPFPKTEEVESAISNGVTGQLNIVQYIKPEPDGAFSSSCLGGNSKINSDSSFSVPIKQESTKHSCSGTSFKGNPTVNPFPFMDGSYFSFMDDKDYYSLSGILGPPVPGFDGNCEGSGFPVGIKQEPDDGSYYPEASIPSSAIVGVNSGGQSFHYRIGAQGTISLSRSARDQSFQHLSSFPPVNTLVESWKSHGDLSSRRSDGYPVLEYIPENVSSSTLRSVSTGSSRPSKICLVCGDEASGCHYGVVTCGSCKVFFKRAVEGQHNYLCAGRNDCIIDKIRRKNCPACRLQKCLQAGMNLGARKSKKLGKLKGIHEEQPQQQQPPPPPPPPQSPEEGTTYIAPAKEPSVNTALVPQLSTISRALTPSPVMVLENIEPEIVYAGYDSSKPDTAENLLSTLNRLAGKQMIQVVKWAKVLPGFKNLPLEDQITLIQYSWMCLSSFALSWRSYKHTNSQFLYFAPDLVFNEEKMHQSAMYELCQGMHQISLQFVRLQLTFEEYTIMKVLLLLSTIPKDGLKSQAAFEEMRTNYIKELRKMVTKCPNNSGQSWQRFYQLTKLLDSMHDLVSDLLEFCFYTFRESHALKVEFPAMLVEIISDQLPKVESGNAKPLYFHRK

[9] = AUC (0 to 24 hrs) in cynomolgus monkey at 0.91 mg/kg, iv by LC-MS/MS analysis; type: ADME, organism-based, Macaca fascicularis; set-up: dose 0.91 mg/kg, time < 24 hr, route intravenous; settings: in vivo; method in brief: as §1
Mus musculus [10] = test: Antidyslipidemic activity in western-diet fed mouse expressing LDL-receptor (-/-) assessed as decrease in low density lipoprotein level at 30 mg/kg qd for a week administered via gavage by FPLC analysis; type: functional; settings: po
Method in brief: (§3)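 LDLR null male mice, six per group, were dosed by gavage once daily for one week (vehicle 5% Solutol, 5% EtOH, 1% wt/v CMC; 5 mL/kg). Serum was collected by cardiac puncture on day 7 under CO2 anaesthesia. Pooled serum from each treatment group was fractionated by FPLC to quantify VLDL and LDL.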

Rattus norvegicus [11] = test: Antidyslipidemic activity in ZDF rat assessed as HDL level at 10 mg/kg for 9 days by FPLC analysis (reference value: 48.3 mg/dL); type: functional, Zucker
[12] = Initial plasma concentration in Sprague-Dawley rat at 1 mg/kg, iv by LC-MS/MS analysis; type: ADME, organism-based; method in brief: as §2
Mus musculus [13] = test: Antidyslipidemic activity in western-diet fed mouse expressing LDL-receptor (-/-) assessed as decrease in total cholesterol level at 10 mg/kg qd for a week administered via gavage […]; type: functional; settings: po
Method in brief: (§4)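 Male LDLR null mice, six per group, were gavaged once daily for one week with compound (in situ sodium salt) or vehicle (5% Solutol, 5% EtOH, 1% wt/v CMC) at 5 mL/kg. On day 7 they were bled by cardiac puncture under CO2 anaesthesia. Serum cholesterol and triglycerides were measured enzymatically on a clinical chemistry analyser (mean ± SD, n=6). ED50 was obtained by nonlinear regression.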

Mus musculus [14] = test: Antidyslipidemic activity in western-diet fed mouse expressing LDL-receptor (-/-) assessed as decrease in triglyceride level at 1 mg/kg qd for a week administered via gavage by FPLC analysis; type: functional; settings: po
Rattus norvegicus [15] = test: Antidyslipidemic activity in ZDF rat assessed as LDL/IgHDL level at 3 mg/kg for 9 days by FPLC analysis (reference value: 17.8 mg/dL); type: functional, Zucker
Mus musculus [16] = test: Antidyslipidemic activity in western-diet fed mouse expressing LDL-receptor (-/-) assessed as decrease in very-low density lipoprotein level at 3 mg/kg qd for a week administered via gavage by FPLC analysis; type: functional; settings: po; method in brief: as §3
Mus musculus [17] = test: Antidyslipidemic activity in western-diet fed mouse expressing LDL-receptor (-/-) assessed as decrease in low density lipoprotein level at 1 mg/kg qd for a week administered via gavage by FPLC analysis; type: functional; settings: po; method in brief: as §3
Mus musculus [18] = test: Antidyslipidemic activity in western-diet fed mouse expressing LDL-receptor (-/-) assessed as decrease in low density lipoprotein level at 10 mg/kg qd for a week administered via gavage by FPLC analysis; type: functional; settings: po; method in brief: as §3
Rattus norvegicus [19] = test: Antidyslipidemic activity in ZDF rat assessed as HDL level at 3 mg/kg for 9 days by FPLC analysis (reference value: 48.3 mg/dL); type: functional, Zucker
Mus musculus [20] = test: Antidyslipidemic activity in western-diet fed mouse expressing LDL-receptor (-/-) assessed as decrease in total cholesterol level at 3 mg/kg qd for a week administered via gavage […]; type: functional; settings: po; method in brief: as §4

AUC(0-t) at 24 h [1]: 365 ng·h/mL
Cmax [3]: 1240 ng/mL
AUC(0-t) at 24 h [4]: 1810 ng·h/mL
AUC(0-t) at 24 h [5]: 4690 ng·h/mL
half-life [6]: 5 h
EC50 [8]: > 10 µM
AUC(0-t) at 24 h [9]: 2300 ng·h/mL
C0 [12]: 2530 ng/mL
SMILES: Cn1cc(C(=O)O)c2ccc(N3CCC(OCc4c(-c5c(Cl)cccc5Cl)noc4C4CC4)CC3)cc21 [TERN-101]
Activity (Rattus norvegicus [2]): 13.2 mg/dL
Activity (Rattus norvegicus [7]): 95 mg/dL
inhibition in vivo at 30 mg/kg (Mus musculus [10]): 62%
Activity (Rattus norvegicus [11]): 74.4 mg/dL
inhibition in vivo at 10 mg/kg (Mus musculus [13]): 80%
inhibition in vivo at 1 mg/kg (Mus musculus [14]): 25%
Activity (Rattus norvegicus [15]): 10.8 mg/dL
inhibition in vivo at 3 mg/kg (Mus musculus [16]): 78%
inhibition in vivo at 1 mg/kg (Mus musculus [17]): 1%
inhibition in vivo at 10 mg/kg (Mus musculus [18]): 50%
Activity (Rattus norvegicus [19]): 62.5 mg/dL
inhibition in vivo at 3 mg/kg (Mus musculus [20]): 57%
